Results on 47 compounds are retold here after ChEMBL document CHEMBL3596154, “Discovery of biaryl carboxylamides as potent RORγ inverse agonists” (Bioorg Med Chem Lett, 2015).

For data set [1], the target named is T1, Nuclear receptor ROR-gamma (Homo sapiens, UniProt P51449).
T1 sequence (P51449 whole entry): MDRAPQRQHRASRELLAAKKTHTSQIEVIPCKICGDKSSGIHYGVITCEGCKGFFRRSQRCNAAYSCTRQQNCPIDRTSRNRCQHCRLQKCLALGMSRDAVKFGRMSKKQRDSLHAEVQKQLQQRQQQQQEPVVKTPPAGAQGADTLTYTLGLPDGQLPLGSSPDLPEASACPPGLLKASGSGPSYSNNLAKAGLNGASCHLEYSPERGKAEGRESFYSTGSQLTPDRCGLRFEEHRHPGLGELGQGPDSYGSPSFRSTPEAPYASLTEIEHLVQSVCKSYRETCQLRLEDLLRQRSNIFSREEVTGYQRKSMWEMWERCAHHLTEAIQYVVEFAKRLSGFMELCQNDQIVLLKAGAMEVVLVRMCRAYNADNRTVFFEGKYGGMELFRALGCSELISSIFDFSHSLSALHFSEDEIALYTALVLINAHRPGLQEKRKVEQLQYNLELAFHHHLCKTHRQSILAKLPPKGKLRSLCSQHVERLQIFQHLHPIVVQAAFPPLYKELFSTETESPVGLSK
Nature of the data set: Inverse agonist activity at Gal4 DNA binding domain-tagged human RORgammat expressed in HEK293T cells assessed as effect on receptor-mediated transcriptional activity by luciferase reporter gene assay. The class given is functional, cell-based, HEK-293T. The method, boiled down: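 293T cells transfected with a Gal4:RORγ luciferase reporter. Cells seeded day 1 and transfected day 2; compound added in assay medium after transfection. Day 3: cells lysed and luminescence read by dual-flash. Dose-response EC50 is the mean of at least two runs.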
On the technique in general: Reporter assays use an easily measured gene product as a stand-in for the process of interest.

The target of data set [2] is T1, Nuclear receptor ROR-gamma. The data set is described as follows: Inverse agonist activity at human recombinant GST-tagged RORgammat ligand binding domain assessed as effect on receptor-biotin tagged TRAP220 co-activator peptide interaction using 10 nM GST-RORgamma LBD by FRET-based assay. The method, boiled down: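 Recombinant human GST-RORγ LBD (10 nM) with 40 nM biotin-TRAP220 co-activator peptide, 50 nM SAAPC, 1.5 nM Eu-anti-GST IgG. Buffer: 20 mM Tris-HCl pH 7.0, 60 mM NaCl, 5 mM MgCl2, 1 mM DTT, 0.1% BSA, 1.0% DMSO. FRET read on plate reader. IC50 is the mean of at least two runs.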

A short description of data set [3]: Clearance in mouse hepatocytes relative to hepatic blood flow. Format: ADME, cell-based, Liver, Hepatocyte. As to conditions: read-out: CLH.
Data set [4] is described as follows: Clearance in human hepatocytes relative to hepatic blood flow. The class given is ADME, cell-based, Liver, Hepatocyte. Conditions: read-out: CLH.
The nature of data set [5]: Clearance in rat hepatocytes relative to hepatic blood flow. The class given is ADME, cell-based, Liver, Hepatocyte. As to conditions: read-out: CLH.
Data set [6] deals with T1, Nuclear receptor ROR-gamma. The data set is described as follows: Inverse agonist activity at human recombinant GST-tagged RORgammat ligand binding domain assessed as effect on receptor-biotin tagged TRAP220 co-activator peptide interaction using 10 nM GST-RORgamma LBD by FRET-based assay.

Take `NC(=O)c1ccc(Cl)c(-c2ccc3c(c2)CCCN3C(=O)c2c(F)cccc2Cl)c1`: the EC50 – broadly, the concentration needed to bring the measured effect to its halfway point – in data set [1] came out at 200 nM. The IC50 (in general, the concentration that gives 50% inhibition) in data set [2] worked out at 220 nM.
Take `NC(=O)c1cccc(-c2ccc3c(c2)CCCN3C(=O)c2c(F)cccc2Cl)c1`: the IC50 in data set [2] stood at 6200 nM.
Consider `Cc1ccc(C(N)=O)cc1-c1ccc2c(c1)CCCN2C(=O)c1c(F)cccc1Cl`, for which the EC50 in data set [1] was 450 nM. The IC50 in data set [2] is 300 nM.
As for `COc1ccc(C(N)=O)cc1-c1ccc2c(c1)CCCN2C(=O)c1c(F)cccc1Cl`, the IC50 in data set [2] stood at 1000 nM.
Still for that read-out and setting: to `NC(=O)c1ccc(F)c(-c2ccc3c(c2)CCCN3C(=O)c2c(F)cccc2Cl)c1` belongs 10900 nM; to `NC(=O)c1cc(F)cc(-c2ccc3c(c2)CCCN3C(=O)c2c(F)cccc2Cl)c1`, 13000 nM; to `NC(=O)c1cc(-c2ccc3c(c2)CCCN3C(=O)c2c(F)cccc2Cl)ccc1F`, 9300 nM.
The same measure, in the same setting: to `NC(=O)c1cc(-c2ccc3c(c2)CCCN3C(=O)c2c(F)cccc2Cl)c(F)cc1F` belongs 7100 nM.
On to `NC(=O)c1cc(-c2ccc3c(c2)CCCN3C(=O)c2c(F)cccc2Cl)c(Cl)cc1F`, for which, in data set [1], the EC50 is 140 nM. In addition, the IC50 in data set [2] turned out to be 550 nM.
For `CNC(=O)c1ccc(Cl)c(-c2ccc3c(c2)CCCN3C(=O)c2c(F)cccc2Cl)c1` the same measures were 200 nM and 100 nM.
On to `CN(C)C(=O)c1ccc(Cl)c(-c2ccc3c(c2)CCCN3C(=O)c2c(F)cccc2Cl)c1`, for which the IC50 in data set [2] was 2100 nM.
In the case of `CCNC(=O)c1ccc(Cl)c(-c2ccc3c(c2)CCCN3C(=O)c2c(F)cccc2Cl)c1`, the EC50 in data set [1] worked out at 160 nM. Also, the half-inhibitory concentration (IC50) in data set [2] came to 330 nM.
On the same counts, the results for `O=C(NC1CCCC1)c1ccc(Cl)c(-c2ccc3c(c2)CCCN3C(=O)c2c(F)cccc2Cl)c1` are 330 nM and 370 nM.
On to `O=C(NCCO)c1ccc(Cl)c(-c2ccc3c(c2)CCCN3C(=O)c2c(F)cccc2Cl)c1`, for which the EC50 in data set [1] amounted to 210 nM. Also, in data set [2], the IC50 was 190 nM.
For the compound `O=C(NCC(O)CO)c1ccc(Cl)c(-c2ccc3c(c2)CCCN3C(=O)c2c(F)cccc2Cl)c1` (stereo not drawn), the IC50 in data set [2] came out at 750 nM.
Still for that read-out and setting: to `COCCNC(=O)c1ccc(Cl)c(-c2ccc3c(c2)CCCN3C(=O)c2c(F)cccc2Cl)c1` belongs 1340 nM; to `O=C(NCCN1CCOCC1)c1ccc(Cl)c(-c2ccc3c(c2)CCCN3C(=O)c2c(F)cccc2Cl)c1`, 2120 nM.
Still for that read-out and setting: to `NC(=O)c1ccc(Cl)c(-c2ccc3c(c2)CCN3C(=O)c2c(F)cccc2Cl)c1` belongs 4800 nM.
With `NC(=O)c1ccc(Cl)c(-c2ccc3c(c2)CCCCN3C(=O)c2c(F)cccc2Cl)c1`, the 50% effective concentration (EC50) in data set [1] was 530 nM. Besides, in data set [2], the IC50 is 360 nM.
As to `CC1CCc2cc(-c3cc(C(N)=O)ccc3Cl)ccc2N1C(=O)c1c(F)cccc1Cl` (stereo not drawn), the IC50 in data set [2] came to 10000 nM.
Take `CC1(C)Cc2cc(-c3cc(C(N)=O)ccc3Cl)ccc2N(C(=O)c2c(F)cccc2Cl)C1`: the EC50 in data set [1] was 450 nM. In addition, the IC50 in data set [2] was found to be 640 nM.
For `CC1(C)CCN(C(=O)c2c(F)cccc2Cl)c2ccc(-c3cc(C(N)=O)ccc3Cl)cc21` the same measures were 300 nM and 200 nM.
Consider `NC(=O)c1ccc(Cl)c(-c2ccc3c(c2)C(F)(F)CCN3C(=O)c2c(F)cccc2Cl)c1`, for which the hepatic extraction ratio in data set [3] amounted to 0.83; in data set [4] it was 0.74; in data set [5], 0.86. In addition, in data set [2], the IC50 is 3600 nM.
As to `NC(=O)c1ccc(Cl)c(-c2ccc3c(c2)OCCN3C(=O)c2c(F)cccc2Cl)c1`, the hepatic extraction ratio in data set [3] was found to be 0.82; in data set [4], 0.76; in data set [5] it was 0.85. Moreover, the IC50 in data set [2] worked out at 1900 nM.
Turning to `CN1CCN(C(=O)c2c(F)cccc2Cl)c2ccc(-c3cc(C(N)=O)ccc3Cl)cc21`, the EC50 in data set [1] turned out to be 210 nM. Also, in data set [2], the IC50 is 250 nM.
Consider `CN(C(=O)c1c(F)cccc1Cl)c1ccc(-c2cc(C(N)=O)ccc2Cl)cc1`, for which the half-maximal inhibitory concentration (IC50) in data set [6] stood at 8700 nM.
Same read-out and setting: to `CCN(C(=O)c1c(F)cccc1Cl)c1ccc(-c2cc(C(N)=O)ccc2Cl)cc1` belongs 1290 nM; to `CN(C(=O)c1c(F)cccc1Cl)c1ccc(-c2cc(C(N)=O)ccc2Cl)cc1F`, 1930 nM.
On the same count and under the same terms, then `CN(C(=O)c1c(F)cccc1Cl)c1ccc(-c2cc(C(N)=O)ccc2Cl)cc1Cl`, with 2090 nM.
As to `CN(C(=O)c1c(F)cccc1Cl)c1ccc(-c2cc(C(N)=O)ccc2Cl)cc1Br`, in data set [1], the half-maximal effective concentration (EC50) is 772 nM. The IC50 in data set [6] was 820 nM.
On to `Cc1cc(-c2cc(C(N)=O)ccc2Cl)ccc1N(C)C(=O)c1c(F)cccc1Cl`, for which, in data set [6], the IC50 was found to be 4220 nM.
For `CCc1cc(-c2cc(C(N)=O)ccc2Cl)ccc1N(C)C(=O)c1c(F)cccc1Cl`, the EC50 in data set [1] was 350 nM. In data set [6], the IC50 stood at 730 nM.
For `CN(C(=O)c1c(F)cccc1Cl)c1ccc(-c2cc(C(N)=O)ccc2Cl)cc1C(F)(F)F` the same measures were 484 nM and 230 nM.
On the same counts, the results for `COc1cc(-c2cc(C(N)=O)ccc2Cl)ccc1N(C)C(=O)c1c(F)cccc1Cl` are 984 nM and 370 nM.
In the case of `CCN(C(=O)c1c(F)cccc1Cl)c1ccc(-c2cc(C(N)=O)ccc2Cl)cc1OC`, the 50% inhibitory concentration (IC50) in data set [6] was determined as 1500 nM.
Turning to `CCN(C(=O)c1c(F)cccc1Cl)c1ccc(-c2cc(C(N)=O)ccc2Cl)cc1C(F)(F)F`, the IC50 in data set [2] was 1600 nM.
Regarding `CCOc1cc(-c2cc(C(N)=O)ccc2Cl)ccc1N(C)C(=O)c1c(F)cccc1Cl`, the EC50 in data set [1] worked out at 181 nM. Further, the IC50 in data set [2] turned out to be 50 nM.
For `CC(C)Oc1cc(-c2cc(C(N)=O)ccc2Cl)ccc1N(C)C(=O)c1c(F)cccc1Cl` the same measures were 182 nM and 54 nM.
For `CCCOc1cc(-c2cc(C(N)=O)ccc2Cl)ccc1N(C)C(=O)c1c(F)cccc1Cl`, the EC50 in data set [1] came to 58 nM. Further, the IC50 in data set [2] came to 11 nM.
For `CCCCOc1cc(-c2cc(C(N)=O)ccc2Cl)ccc1N(C)C(=O)c1c(F)cccc1Cl` the same measures were 101 nM and 22 nM.
On the same counts, the results for `[2H]C([2H])([2H])N(C(=O)c1c(F)cccc1Cl)c1ncc(-c2cc(C(N)=O)ccc2Cl)cc1OCC(F)(F)F` are 245 nM and 89 nM.
For `CN(C(=O)c1c(F)cccc1Cl)c1ncc(-c2cc(C(N)=O)ccc2Cl)cc1OCC1CCC1` the same measures were 58 nM and 10 nM.
For the compound `[2H]C([2H])([2H])N(C(=O)c1c(F)cccc1Cl)c1ncc(-c2cc(C(N)=O)ccc2Cl)cc1OCC1CCC1`, the EC50 in data set [1] stood at 60 nM. Also, in data set [2], the IC50 was 10 nM.
For `CCNc1cc(-c2cc(C(N)=O)ccc2Cl)ccc1N(C)C(=O)c1c(F)cccc1Cl` the same measures were 717 nM and 500 nM.
For `CCN(CC)c1cc(-c2cc(C(N)=O)ccc2Cl)ccc1N(C)C(=O)c1c(F)cccc1Cl` the same measures were 12 nM and 3 nM.
On the same counts, the results for `CN(C(=O)c1c(F)cccc1Cl)c1ccc(-c2cc(C(N)=O)ccc2Cl)cc1N1CCCCC1` are 8 nM and 3 nM.
Consider `Cn1ccc2c(S(=O)(=O)N(CC(F)(F)F)c3ccc(-c4cc(C(N)=O)ccc4Cl)cc3)cccc21`, for which, in data set [2], the IC50 amounted to 710 nM.
